Usually LC50 stands for the concentration lethal to half of the exposed cells or organisms.

5 molecules from ChEMBL document CHEMBL1133703, “Inhibitors of topoisomerase II based on the benzodiimidazole and dipyrroloimidazobenzimidazole ring systems: controlling DT-diaphorase reductive inactivation with steric bulk” (2000) can be followed below.

What all share (type): functional
What all share (details): Homo sapiens

One test relates to NSCLC. Description: Lethal concentration was determined against NSC lung cancer cell line. Summed up:
(§1)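 NCI 60-cell-line in vitro screen run at the National Cancer Institute on a submitted sample of about 5 mg. The screen yields mean graph data: LC50 (50% lethal concentration), GI50 and TGI. The LC50 values reported are averages over the cell lines of each cancer type.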

For the next test, the system named is CNS carcinoma cell. Description: Lethal concentration was determined against CNS cancer cell line. Put shortly:
as §1

The subject of a further test is Colon carcinoma cell. The experiment in a line: Lethal concentration was determined against Colon cancer cell line. Put shortly:
as §1

For the next test, the system named is Ovarian carcinoma cell. The experiment in a line: Lethal concentration was determined against Ovarian cancer cell line. Put shortly:
as §1

The subject of a further test is Renal cancer cell line. The experiment in a line: Lethal concentration was determined against Renal cancer cell line. Summed up: as §1
A further test deals with Melanoma cell. Description: Lethal concentration was determined against Melanoma cell line. Summed up: as §1
The subject of test [1] is Panel leukemia (Carcinoma cell lines). The experiment in a line: Lethal concentration was determined against Leukemia cell line. Put shortly:
as §1

For `O=C1c2nc3n(c2C(=O)c2c1nc1n2CCC1)CCC3`, the LC50 in the test on NSCLC was 39.8 µM; in the test with CNS carcinoma cell it was 63.1 µM; in the test with Colon carcinoma cell, 50.1 µM. For the same molecule, the LC50 (50% lethal concentration) in the test on Ovarian carcinoma cell is 50.1 µM; in the test with Renal cancer cell line it was 79.4 µM; in the test on Melanoma cell it was 15.8 µM; in test [1], 100 µM.

On to `Cn1c(CCl)nc2c1C(=O)c1c(nc(CCl)n1C)C2=O`, for which the LC50 with NSCLC is 4.47 µM; in the test with CNS carcinoma cell it was 5.01 µM. The LC50 (50% lethal concentration) with Ovarian carcinoma cell was 10 µM; in the test on Renal cancer cell line, 6.31 µM; with Melanoma cell, 5.01 µM; in test [1] it was 4.37 µM.

On to `Cc1nc2c(n1C)C(=O)c1c(nc(CCl)n1C)C2=O`, for which the LC50 in the test with NSCLC is 12.3 µM; in the test with CNS carcinoma cell, 15.8 µM; with Colon carcinoma cell, 6.31 µM. The LC50 (50% lethal concentration) was 25.1 µM in the test with Ovarian carcinoma cell, 15.8 µM with Renal cancer cell line, 5.89 µM in the test with Melanoma cell and 12.9 µM in test [1].

With `CC(=O)OC1CCn2c1nc1c2C(=O)c2c(nc3n2CCC3OC(C)=O)C1=O` (centres undefined), the LC50 with NSCLC is 3.98 µM; with CNS carcinoma cell, 3.16 µM; with Colon carcinoma cell, 3.8 µM. Further, the LC50 (50% lethal concentration) is 3.98 µM in the test on Ovarian carcinoma cell, 6.31 µM in the test with Renal cancer cell line, 2.57 µM with Melanoma cell and 2.51 µM in test [1].

Take `CC(=O)NC1=C(C)C(=O)c2c(nc3n2CCC3OC(C)=O)C1=O` (centres undefined): the median lethal concentration (LC50) was 20 µM in the test with NSCLC, 25.1 µM in the test with CNS carcinoma cell and 31.6 µM with Colon carcinoma cell. Besides, the LC50 (50% lethal concentration) in the test on Ovarian carcinoma cell was 15.8 µM; in the test with Renal cancer cell line, 15.8 µM; with Melanoma cell, 12.6 µM; in test [1], 100 µM.
